Test results taken from ChEMBL document CHEMBL1153955, “Indolylarylsulfones bearing natural and unnatural amino acids. Discovery of potent inhibitors of HIV-1 non-nucleoside wild type and resistant mutant strains reverse transcriptase and coxsackie B4 virus” (J Med Chem, 2009).

Tests used:
Feline coronavirus = test: Antiviral activity against Feline coronavirus in feline […] cells assessed as inhibition of virus-induced cytopathicity; assay type: functional, organism-based; conditions: Alphacoronavirus 1
Vaccinia virus = test: Antiviral activity against Vaccinia virus Lederle in human HEL cells assessed as protection against virus-induced cytopathicity; assay type: functional, organism-based; conditions: Orthopoxvirus vaccinia
Sindbis virus = test: Antiviral activity against Sindbis virus in african green monkey Vero cells assessed as protection against virus-induced cytopathicity; assay type: functional, organism-based
Method in brief: (§1)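 Confluent cell monolayers inoculated with 100 CCID₅₀ virus. After 1-2 h adsorption, residual virus removed and cultures incubated with varying compound concentrations. Cytopathicity scored once it reached completion in untreated infected controls. EC₅₀ = dose reducing virus-induced cytopathogenicity by 50%.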

Influenza B virus [1] = test: Antiviral activity against influenza B virus in MDCK cells assessed as reduction of virus-induced cytopathicity by MTS method; assay type: functional, organism-based
Human alphaherpesvirus 1 [2] = test: Antiviral activity against thymidine kinase deficient and acyclovir resistant HSV1 KOS in human HEL cells assessed as protection against virus-induced cytopathicity; assay type: functional, organism-based; conditions: Human alphaherpesvirus 1, KOS
[3] = target: Human immunodeficiency virus type 1 reverse transcriptase (Human immunodeficiency virus 1, UniProt Q72547); test: Inhibition of HIV1 reverse transcriptase p66/p51; conditions: read-out: IC50
Influenza A virus [4] = test: Antiviral activity against influenza H1N1 virus in MDCK cells assessed as reduction of virus-induced cytopathicity by MTS method; assay type: functional, organism-based; conditions: Influenza A virus, H1N1, MDCK
Felid alphaherpesvirus 1 = test: Antiviral activity against Feline herpesvirus in feline […] cells assessed as inhibition of virus-induced cytopathicity; assay type: functional, organism-based
Coxsackievirus B4 [5] = test: Antiviral activity against Coxsackievirus B4 in african green monkey Vero cells assessed as protection against virus-induced cytopathicity; assay type: functional, organism-based; conditions: Enterovirus B; method in brief: as §1
[6] = target: Human immunodeficiency virus type 1 reverse transcriptase (Human immunodeficiency virus 1, UniProt Q72547, L100I); test: Inhibition of HIV1 reverse transcriptase p66/p51 L100I mutant; conditions: read-out: IC50
Method in brief: (§2)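 Substrate was 0.5 µg poly(rA)/oligo(dT) 10:1 (0.3 µM 3′-OH ends) with 10 µM [³H]dTTP, at 37 °C. Acid-precipitable radioactivity was counted on GF/C filters after TCA washes.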

Human alphaherpesvirus 1 [7] = test: Antiviral activity against HSV1 KOS in human HEL cells assessed as protection against virus-induced cytopathicity; assay type: functional, organism-based; conditions: Human alphaherpesvirus 1, KOS
Influenza A virus H3N2 [8] = test: Antiviral activity against influenza H3N2 virus in MDCK cells assessed as reduction of virus-induced cytopathicity by visual cytopathic effect scoring method; assay type: functional, organism-based
[9] = Cytotoxicity against feline CRFK cells by MTS assay; assay type: cell-based, Felis catus; conditions: cat
[10] = tested on: Respiratory syncytial virus; test: Antiviral activity against RSV Long in human HeLa cells assessed as protection against virus-induced cytopathicity; assay type: functional, organism-based; method in brief: as §1
Influenza A virus H3N2 [11] = test: Antiviral activity against influenza H3N2 virus in MDCK cells assessed as reduction of virus-induced cytopathicity by MTS method; assay type: functional, organism-based
[12] = Cytotoxicity against human HEL cells assessed as drug level causing microscopically detectable alteration of normal cell morphology after 3 days; assay type: cell-based
[13] = Cytotoxicity against african green monkey Vero cells assessed as drug level causing microscopically detectable alteration of normal cell morphology after 3 days; assay type: cell-based; conditions: chlorocebus sabaeus
Method in brief: (§3)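 Serial compound dilutions added to confluent HeLa or Vero monolayers. MCC = minimum concentration causing microscopically detectable alteration of cell morphology after 3 days of incubation.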

[14] = target: Human immunodeficiency virus type 1 reverse transcriptase (Human immunodeficiency virus 1, UniProt Q72547, K103N); test: Inhibition of HIV1 reverse transcriptase p66/p51 K103N mutant; conditions: read-out: IC50; method in brief: as §2
L1210 = test: Antiproliferative activity against mouse L1210 cells after 2 days; assay type: cell-based; conditions: L1210, 48 h
Method in brief: (§4)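 Cells seeded at 5 × 10⁴ to 7.5 × 10⁴ cells/200 µL with or without serial compound dilutions; incubated at 37 °C for 2 days (L1210) or 3 days (Molt4/C8, CEM). Cell numbers counted with a Coulter counter. CC₅₀ = concentration reducing proliferation by 50% versus untreated controls, read from plots of cell number (% of control) against concentration. Means of at least two independent experiments.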

Human respirovirus 3 = test: Antiviral activity against Parainfluenza virus type 3 in african green monkey Vero cells assessed as protection against virus-induced cytopathicity; assay type: functional, organism-based; conditions: Human respirovirus 3, Vero; method in brief: as §1
[15] = tested on: Human immunodeficiency virus 1; test: Antiviral activity against HIV1 3B in human CEM cells assessed as protection against virus-induced cytopathicity after 4 days; assay type: functional, organism-based; conditions: Human immunodeficiency virus 1, 3B, CCRF-CEM, 96 h
Method in brief: (§5)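 CEM cells (~3 × 10⁵ cells/mL) infected with ~100 CCID₅₀ per mL of HIV-1 (IIIB) or HIV-2 (ROD), then seeded into wells containing compound dilutions. After 4 days at 37 °C, syncytium (giant cell) formation was examined microscopically. EC₅₀ = concentration protecting CEM cells from HIV cytopathicity by 50%.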

Punta Toro virus = test: Antiviral activity against Punta Toro virus in african green monkey Vero cells assessed as protection against virus-induced cytopathicity; assay type: functional, organism-based; method in brief: as §1
[16] = target: Human immunodeficiency virus type 1 reverse transcriptase (Human immunodeficiency virus 1, UniProt Q72547, Y181I); test: Inhibition of HIV1 reverse transcriptase p66/p51 Y181I mutant; conditions: read-out: IC50; method in brief: as §2
[17] = Cytotoxicity against human HeLa cells assessed as drug level causing microscopically detectable alteration of normal cell morphology after 3 days; assay type: cell-based; method in brief: as §3
[18] = tested on: Vesicular stomatitis virus; test: Antiviral activity against VSV in human HeLa cells assessed as protection against virus-induced cytopathicity; assay type: functional, organism-based
Influenza B virus [19] = test: Antiviral activity against influenza B virus in MDCK cells assessed as reduction of virus-induced cytopathicity by visual cytopathic effect scoring method; assay type: functional, organism-based
[20] = tested on: Mammalian orthoreovirus 1; test: Antiviral activity against Reovirus 1 in african green monkey Vero cells assessed as protection against virus-induced cytopathicity; assay type: functional, organism-based; conditions: Mammalian orthoreovirus 1, Vero; method in brief: as §1
[21] = Antiproliferative activity against human Molt4/C8 cells after 3 days; assay type: cell-based; conditions: MOLT-4, 72 h; method in brief: as §4
[22] = tested on: Human immunodeficiency virus 2; test: Antiviral activity against HIV2 ROD in human CEM cells assessed as protection against virus-induced cytopathicity after 4 days; assay type: functional, organism-based; conditions: Human immunodeficiency virus 2, ROD, CCRF-CEM, 96 h; method in brief: as §5
[23] = Cytotoxicity against MDCK cells assessed as drug level causing microscopically detectable alteration of normal cell morphology; assay type: cell-based, Canis lupus familiaris; conditions: dog
CCRF-CEM = test: Antiproliferative activity against human CEM cells after 3 days; assay type: cell-based; conditions: 72 h; method in brief: as §4
Human alphaherpesvirus 2 = test: Antiviral activity against HSV2 G in human HEL cells assessed as protection against virus-induced cytopathicity; assay type: functional, organism-based; conditions: Human alphaherpesvirus 2, strain G; method in brief: as §1
Coxsackievirus B4 [24] = test: Antiviral activity against Coxsackievirus B4 in human HeLa cells assessed as protection against virus-induced cytopathicity; assay type: functional, organism-based; conditions: Enterovirus B; method in brief: as §1
Influenza A virus [25] = test: Antiviral activity against influenza H1N1 virus in MDCK cells assessed as reduction of virus-induced cytopathicity by visual cytopathic effect scoring method; assay type: functional, organism-based
[26] = tested on: Vesicular stomatitis virus; test: Antiviral activity against VSV in human HEL cells assessed as protection against virus-induced cytopathicity; assay type: functional, organism-based
[27] = Cytotoxicity against MDCK cells by MTS assay; assay type: cell-based, Canis lupus familiaris; conditions: dog

Compound | EC50 (Feline coronavirus) | EC50 (Vaccinia virus) | EC50 (Sindbis virus) | EC50 (Influenza B virus [1]) | EC50 (Human alphaherpesvirus 1 [2]) | IC50 [3] | EC50 (Influenza A virus [4]) | EC50 (Felid alphaherpesvirus 1) | EC50 (Coxsackievirus B4 [5]) | IC50 [6] | EC50 (Human alphaherpesvirus 1 [7]) | EC50 (Influenza A virus H3N2 [8]) | CC50 [9] | EC50 [10] | EC50 (Influenza A virus H3N2 [11]) | MCC at 72 h [12] | MCC at 72 h [13] | IC50 [14] | IC50 (L1210) | EC50 (Human respirovirus 3) | other results
Cc1cc(C)cc(S(=O)(=O)c2c(C(=O)NCC(N)=O)[nH]c3ccc(Br)cc23)c1 | > 20 µM | > 20 µM | > 20 µM | > 4 µM | > 20 µM | 0.026 µM | > 4 µM | > 20 µM | > 20 µM | 0.199 µM | > 20 µM | > 4 µM | 53 µM | 20 µM | > 4 µM | 100 µM | 100 µM | 0.782 µM | 40 µM | > 20 µM | EC50 [15]: 0.0026 µM; EC50 (Punta Toro virus): > 20 µM; IC50 [16]: 2.21 µM; MCC at 72 h [17]: 100 µM; EC50 [18]: > 20 µM; EC50 (Influenza B virus [19]): > 4 µM; EC50 [20]: > 20 µM; IC50 [21]: 17 µM; EC50 [22]: 43 µM; MCC [23]: 20 µM; IC50 (CCRF-CEM): 31 µM; EC50 (Human alphaherpesvirus 2): > 20 µM; EC50 (Coxsackievirus B4 [24]): 4 µM; EC50 (Influenza A virus [25]): > 4 µM; EC50 [26]: > 20 µM; CC50 [27]: 9.8 µM
Cc1cc(C)cc(S(=O)(=O)c2c(C(=O)NC(C)CS(N)(=O)=O)[nH]c3ccc(Cl)c(F)c23)c1 (stereo not drawn) | > 4 µM | > 4 µM | 20 µM | > 4 µM | > 4 µM | 0.036 µM | > 4 µM | > 4 µM | 12 µM | 0.267 µM | > 4 µM | > 4 µM | 15 µM | > 4 µM | > 4 µM | 20 µM | 100 µM | 0.003 µM | 18 µM | > 20 µM | EC50 [15]: 0.0039 µM; EC50 (Punta Toro virus): > 20 µM; IC50 [16]: > 40 µM; MCC at 72 h [17]: 20 µM; EC50 [18]: > 4 µM; EC50 (Influenza B virus [19]): > 4 µM; EC50 [20]: > 20 µM; IC50 [21]: 12 µM; EC50 [22]: > 10 µM; MCC [23]: 20 µM; IC50 (CCRF-CEM): 16 µM; EC50 (Human alphaherpesvirus 2): > 4 µM; EC50 (Coxsackievirus B4 [24]): > 4 µM; EC50 (Influenza A virus [25]): > 4 µM; EC50 [26]: > 4 µM; CC50 [27]: 7.3 µM
Cc1cc(C)cc(S(=O)(=O)c2c(C(=O)NCC(N)=O)[nH]c3ccc([N+](=O)[O-])cc23)c1 | > 100 µM | > 20 µM | > 100 µM | > 20 µM | > 20 µM | 0.034 µM | > 20 µM | > 100 µM | > 100 µM | 0.206 µM | > 20 µM | > 20 µM | > 100 µM | > 100 µM | > 20 µM | 100 µM | > 100 µM | 0.417 µM | > 500 µM | > 100 µM | EC50 [15]: 0.0024 µM; EC50 (Punta Toro virus): > 100 µM; IC50 [16]: 2.91 µM; MCC at 72 h [17]: > 100 µM; EC50 [18]: > 100 µM; EC50 (Influenza B virus [19]): > 20 µM; EC50 [20]: > 100 µM; IC50 [21]: > 500 µM; EC50 [22]: > 50 µM; MCC [23]: 100 µM; IC50 (CCRF-CEM): ≥ 500 µM; EC50 (Human alphaherpesvirus 2): > 20 µM; EC50 (Coxsackievirus B4 [24]): > 100 µM; EC50 (Influenza A virus [25]): > 20 µM; EC50 [26]: > 20 µM; CC50 [27]: > 100 µM
